# Measured values from ChEMBL document CHEMBL2375313, “Synthesis, in vitro antitumor evaluation and DNA-binding study of novel tetrahydroquinolines and some derived tricyclic and tetracyclic ring systems” (Eur J Med Chem, 2013).
# Columns and labels:
# Type in all cases: functional
# HOP-92 = assay: Cytotoxicity against human HOP92 cells assessed as growth inhibition at 10 uM after 48 hrs by sulphorhodamine B assay; details: HOP-92, 48 h, read-out: GI
# Outline: (§1)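 NCI-60 one-dose screen per the NCI Drug Evaluation Branch protocol. Cells given a single 10 µM concentration with 48 h continuous exposure. Growth estimated by sulphorhodamine B protein assay. Result expressed as percentage growth inhibition relative to untreated growth.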
# M14 = assay: Cytotoxicity against human M14 cells assessed as growth inhibition at 10 uM after 48 hrs by sulphorhodamine B assay; details: M14, 48 h, read-out: GI; outline: as §1
# NCI-H522 = assay: Cytotoxicity against human NCI-H522 cells assessed as growth inhibition at 10 uM after 48 hrs by sulphorhodamine B assay; details: NCI-H522, 48 h, read-out: GI; outline: as §1
# MDA-MB-468 = assay: Cytotoxicity against human MDA-MB-468 cells assessed as growth inhibition at 10 uM after 48 hrs by sulphorhodamine B assay; details: MDA-MB-468, 48 h, read-out: GI; outline: as §1
# SK-MEL-2 = assay: Cytotoxicity against human SK-MEL-2 cells assessed as growth inhibition at 10 uM after 48 hrs by sulphorhodamine B assay; details: SK-MEL-2, 48 h, read-out: GI; outline: as §1
# K562 = assay: Cytotoxicity against human K562 cells assessed as growth inhibition at 10 uM after 48 hrs by sulphorhodamine B assay; details: K562, 48 h, read-out: GI; outline: as §1
# CAKI-1 = assay: Cytotoxicity against human Caki1 cells assessed as growth inhibition at 10 uM after 48 hrs by sulphorhodamine B assay; details: CAKI-1, 48 h, read-out: GI; outline: as §1
# NCI-H23 = assay: Cytotoxicity against human NCI-H23 cells assessed as growth inhibition at 10 uM after 48 hrs by sulphorhodamine B assay; details: NCI-H23, 48 h, read-out: GI; outline: as §1
# CCRF-CEM = assay: Cytotoxicity against human CCRF-CEM cells assessed as growth inhibition at 10 uM after 48 hrs by sulphorhodamine B assay; details: read-out: GI; outline: as §1
# HCT-15 = assay: Cytotoxicity against human HCT15 cells assessed as growth inhibition at 10 uM after 48 hrs by sulphorhodamine B assay; details: HCT-15, 48 h, read-out: GI; outline: as §1
# [1] = Cytotoxicity against human EKVX cells assessed as growth inhibition at 10 uM after 48 hrs by sulphorhodamine B assay; details: read-out: GI; outline: as §1
# HL-60(TB) = assay: Cytotoxicity against human HL-60(TB) cells assessed as growth inhibition at 10 uM after 48 hrs by sulphorhodamine B assay; details: HL-60, 48 h, read-out: GI
# Outline: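 NCI-60 one-dose primary screen run to the Drug Evaluation Branch protocol. Cells are exposed to a single 10 µM concentration for 48 h continuously, and growth is read by SRB protein assay. Data are reported as percent growth of treated cells, expressed as % growth inhibition.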
# A549 = assay: Cytotoxicity against human A549 cells assessed as growth inhibition at 10 uM after 48 hrs by sulphorhodamine B assay; details: A549, 48 h, read-out: GI; outline: as §1
# NCI/ADR-RES = assay: Cytotoxicity against human NCI/ADR-RES cells assessed as growth inhibition at 10 uM after 48 hrs by sulphorhodamine B assay; details: read-out: GI; outline: as §1
# MOLT-4 = assay: Cytotoxicity against human MOLT4 cells assessed as growth inhibition at 10 uM after 48 hrs by sulphorhodamine B assay; details: MOLT-4, 48 h, read-out: GI; outline: as §1
# SNB-19 = assay: Cytotoxicity against human SNB19 cells assessed as growth inhibition at 10 uM after 48 hrs by sulphorhodamine B assay; details: SNB-19, 48 h, read-out: GI; outline: as §1
# Hs-578T = assay: Cytotoxicity against human Hs578T cells assessed as growth inhibition at 10 uM after 48 hrs by sulphorhodamine B assay; details: read-out: GI; outline: as §1
# SF-295 = assay: Cytotoxicity against human SF295 cells assessed as growth inhibition at 10 uM after 48 hrs by sulphorhodamine B assay; details: SF-295, 48 h, read-out: GI; outline: as §1
# MCF7 = assay: Cytotoxicity against human MCF7 cells assessed as growth inhibition at 10 uM after 48 hrs by sulphorhodamine B assay; details: MCF7, 48 h, read-out: GI; outline: as §1
# T47D = assay: Cytotoxicity against human T47D cells assessed as growth inhibition at 10 uM after 48 hrs by sulphorhodamine B assay; details: read-out: GI; outline: as §1
# UACC-62 = assay: Cytotoxicity against human UACC62 cells assessed as growth inhibition at 10 uM after 48 hrs by sulphorhodamine B assay; details: UACC-62, 48 h, read-out: GI; outline: as §1
# SF-268 = assay: Cytotoxicity against human SF268 cells assessed as growth inhibition at 10 uM after 48 hrs by sulphorhodamine B assay; details: SF-268, 48 h, read-out: GI; outline: as §1
# SK-MEL-5 = assay: Cytotoxicity against human SK-MEL-5 cells assessed as growth inhibition at 10 uM after 48 hrs by sulphorhodamine B assay; details: SK-MEL-5, 48 h, read-out: GI; outline: as §1
# SK-OV-3 = assay: Cytotoxicity against human SKOV3 cells assessed as growth inhibition at 10 uM after 48 hrs by sulphorhodamine B assay; details: SK-OV-3, 48 h, read-out: GI; outline: as §1
# RXF 393 = assay: Cytotoxicity against human RXF393 cells assessed as growth inhibition at 10 uM after 48 hrs by sulphorhodamine B assay; details: RXF 393, 48 h, read-out: GI; outline: as §1
# A498 = assay: Cytotoxicity against human A498 cells assessed as growth inhibition at 10 uM after 48 hrs by sulphorhodamine B assay; details: A498, 48 h, read-out: GI; outline: as §1
# OVCAR-5 = assay: Cytotoxicity against human OVCAR5 cells assessed as growth inhibition at 10 uM after 48 hrs by sulphorhodamine B assay; details: OVCAR-5, 48 h, read-out: GI; outline: as §1
# HT-29 = assay: Cytotoxicity against human HT-29 cells assessed as growth inhibition at 10 uM after 48 hrs by sulphorhodamine B assay; details: HT-29, 48 h, read-out: GI; outline: as §1
# HCT-116 = assay: Cytotoxicity against human HCT116 cells assessed as growth inhibition at 10 uM after 48 hrs by sulphorhodamine B assay; details: HCT-116, 48 h, read-out: GI; outline: as §1
# ACHN = assay: Cytotoxicity against human ACHN cells assessed as growth inhibition at 10 uM after 48 hrs by sulphorhodamine B assay; details: read-out: GI; outline: as §1
# RPMI-8226 = assay: Cytotoxicity against human RPMI8226 cells assessed as growth inhibition at 10 uM after 48 hrs by sulphorhodamine B assay; details: RPMI-8226, 48 h, read-out: GI; outline: as §1
# OVCAR-4 = assay: Cytotoxicity against human OVCAR4 cells assessed as growth inhibition at 10 uM after 48 hrs by sulphorhodamine B assay; details: OVCAR-4, 48 h, read-out: GI; outline: as §1
# PC-3 = assay: Cytotoxicity against human PC3 cells assessed as growth inhibition at 10 uM after 48 hrs by sulphorhodamine B assay; details: PC-3, 48 h, read-out: GI; outline: as §1
# IGROV-1 = assay: Cytotoxicity against human IGROV1 cells assessed as growth inhibition at 10 uM after 48 hrs by sulphorhodamine B assay; details: IGROV-1, 48 h, read-out: GI; outline: as §1
# DU-145 = assay: Cytotoxicity against human DU145 cells assessed as growth inhibition at 10 uM after 48 hrs by sulphorhodamine B assay; details: DU-145, 48 h, read-out: GI; outline: as §1
# LOX IMVI = assay: Cytotoxicity against human LOXIMVI cells assessed as growth inhibition at 10 uM after 48 hrs by sulphorhodamine B assay; details: read-out: GI; outline: as §1
# SR = assay: Cytotoxicity against human SR cells assessed as growth inhibition at 10 uM after 48 hrs by sulphorhodamine B assay; details: read-out: GI; outline: as §1
# SNB-75 = assay: Cytotoxicity against human SNB75 cells assessed as growth inhibition at 10 uM after 48 hrs by sulphorhodamine B assay; details: SNB-75, 48 h, read-out: GI; outline: as §1
# UO-31 = assay: Cytotoxicity against human UO31 cells assessed as growth inhibition at 10 uM after 48 hrs by sulphorhodamine B assay; details: UO-31, 48 h, read-out: GI; outline: as §1
# U-251 = assay: Cytotoxicity against human U251 cells assessed as growth inhibition at 10 uM after 48 hrs by sulphorhodamine B assay; details: U-251, 48 h, read-out: GI; outline: as §1
# MDA-MB-435 = assay: Cytotoxicity against human MDA-MB-435 cells assessed as growth inhibition at 10 uM after 48 hrs by sulphorhodamine B assay; details: MDA-MB-435, 48 h, read-out: GI; outline: as §1
smiles,measurement,setting,value
CC1CCCc2c1nc(NC(=S)NC(=O)c1ccccc1)c(C#N)c2-c1ccc(Cl)cc1 (stereo unspecified),inhibition of growth at 10 µM,HOP-92,38.2%
same,inhibition of growth at 10 µM,M14,< 10%
same,inhibition of growth at 10 µM,NCI-H522,27.5%
same,inhibition of growth at 10 µM,MDA-MB-468,14.5%
same,inhibition of growth at 10 µM,SK-MEL-2,10.3%
same,inhibition of growth at 10 µM,K562,36.3%
same,inhibition of growth at 10 µM,CAKI-1,22.5%
same,inhibition of growth at 10 µM,NCI-H23,10%
same,inhibition of growth at 10 µM,CCRF-CEM,27.6%
same,inhibition of growth at 10 µM,HCT-15,11.6%
same,inhibition of growth at 10 µM,[1],16.7%
same,inhibition of growth at 10 µM,HL-60(TB),30%
same,inhibition of growth at 10 µM,A549,16%
same,inhibition of growth at 10 µM,NCI/ADR-RES,< 10%
same,inhibition of growth at 10 µM,MOLT-4,31%
same,inhibition of growth at 10 µM,SNB-19,14.1%
same,inhibition of growth at 10 µM,Hs-578T,13.8%
same,inhibition of growth at 10 µM,SF-295,17.2%
same,inhibition of growth at 10 µM,MCF7,12.1%
same,inhibition of growth at 10 µM,T47D,38.8%
same,inhibition of growth at 10 µM,UACC-62,25.3%
same,inhibition of growth at 10 µM,SF-268,< 10%
same,inhibition of growth at 10 µM,SK-MEL-5,17.7%
same,inhibition of growth at 10 µM,SK-OV-3,20%
same,inhibition of growth at 10 µM,RXF 393,< 10%
same,inhibition of growth at 10 µM,A498,39%
same,inhibition of growth at 10 µM,OVCAR-5,< 10%
same,inhibition of growth at 10 µM,HT-29,< 10%
same,inhibition of growth at 10 µM,HCT-116,20%
same,inhibition of growth at 10 µM,ACHN,14%
same,inhibition of growth at 10 µM,RPMI-8226,55%
same,inhibition of growth at 10 µM,OVCAR-4,21.4%
same,inhibition of growth at 10 µM,PC-3,20.3%
same,inhibition of growth at 10 µM,IGROV-1,32%
same,inhibition of growth at 10 µM,DU-145,< 10%
same,inhibition of growth at 10 µM,LOX IMVI,11.1%
same,inhibition of growth at 10 µM,SR,< 10%
same,inhibition of growth at 10 µM,SNB-75,15.7%
same,inhibition of growth at 10 µM,UO-31,33.2%
same,inhibition of growth at 10 µM,U-251,20%
same,inhibition of growth at 10 µM,MDA-MB-435,< 10%
